Assay results from ChEMBL document CHEMBL4425098, “Thiolactomycin-Based Inhibitors of Bacterial β-Ketoacyl-ACP Synthases with in Vivo Activity” (J Med Chem, 2016).
In brackets after ≈: the same amount, converted by molar mass. Activity calls are given as the source filed them. The calls are words filed in the database; no cut-off is given here.

Columns and labels:
[1] = test system: Klebsiella pneumoniae; experiment: Antibacterial activity against Klebsiella pneumoniae KPC2ST258 infected in Swiss Webster mouse assessed as survival time at 100 mg/kg, sc administered 1, 12 and 24 hrs post infection measured every 12 hrs for 7 days; type: functional
Procedure, shortened: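 K. pneumoniae KPC2ST258 was given IP as 5×10⁶ cfu in BHI broth. Drugs in saline/PEG400/ethanol (40/20/40) were injected SC at 100 mg/kg/inj at 1, 12 and 24 h post infection. Mice were checked every 12 h for 7 days, n=8–10 per group. Average survival time was compared with vehicle by one-tailed t test.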

[2] = test system: Klebsiella pneumoniae; experiment: Antibacterial activity against Klebsiella pneumoniae KPC2ST258 after 18 to 24 hrs by Alamar blue dye-based colorimetric assay; type: functional, organism-based
[3] = test system: Yersinia pestis; experiment: Antibacterial activity against Yersinia pestis A1122 after 18 to 24 hrs by Alamar blue dye-based colorimetric assay; type: functional
[4] = test system: Francisella tularensis; experiment: Antibacterial activity against Francisella tularensis LVS after 18 to 24 hrs by Alamar blue dye-based colorimetric assay; type: functional
[5] = test system: Burkholderia pseudomallei; experiment: Antibacterial activity against Burkholderia pseudomallei after 18 to 24 hrs by Alamar blue dye-based colorimetric assay; type: functional
[6] = test system: Mycobacterium tuberculosis; experiment: Antibacterial activity against Mycobacterium tuberculosis H37Rv after 6 days by Alamar blue dye-based colorimetric assay; type: functional; details: 144 h
Procedure, shortened: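 M. tuberculosis H37Rv grown to early-mid log phase in Middlebrook 7H9 with 10% OADC and 0.05% Tween 80, added to 1:2 serial compound dilutions, and grown for 6 days at 37°C. Alamar blue then added for a further 24 h. MIC taken as the concentration preventing visible growth and Alamar blue reduction in all replicates.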

[7] = test system: Staphylococcus aureus; experiment: Antibacterial activity against methicillin-sensitive Staphylococcus aureus RN4220 after 18 to 24 hrs by Alamar blue dye-based colorimetric assay; type: functional
Procedure, shortened: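 Two-fold serial dilutions from 512 down to 0.25 μg/mL in CAMHB (microbroth dilution); incubated 37 °C for 18–24 h, then Alamar Blue added for a further 4 h. Absorbance read at 570 and 600 nm; percent growth reduction plotted against concentration, MIC90 from non-linear regression; growth and MICs confirmed by optical density.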

[8] = test system: Staphylococcus aureus; experiment: Antibacterial activity against methicillin-resistant Staphylococcus aureus BAA 1762 after 18 to 24 hrs by Alamar blue dye-based colorimetric assay; type: functional
[9] = target: T1, 3-oxoacyl-[acyl-carrier-protein] synthase 2 (Staphylococcus aureus, UniProt Q5TKS0); experiment: Binding affinity to Staphylococcus aureus wild type FabF expressed in Escherichia coli BL21 (DE3) PlysS cells by intrinsic tryptophan fluorescence quenching-based fluorimetric method
T1 sequence (Q5TKS0 whole entry): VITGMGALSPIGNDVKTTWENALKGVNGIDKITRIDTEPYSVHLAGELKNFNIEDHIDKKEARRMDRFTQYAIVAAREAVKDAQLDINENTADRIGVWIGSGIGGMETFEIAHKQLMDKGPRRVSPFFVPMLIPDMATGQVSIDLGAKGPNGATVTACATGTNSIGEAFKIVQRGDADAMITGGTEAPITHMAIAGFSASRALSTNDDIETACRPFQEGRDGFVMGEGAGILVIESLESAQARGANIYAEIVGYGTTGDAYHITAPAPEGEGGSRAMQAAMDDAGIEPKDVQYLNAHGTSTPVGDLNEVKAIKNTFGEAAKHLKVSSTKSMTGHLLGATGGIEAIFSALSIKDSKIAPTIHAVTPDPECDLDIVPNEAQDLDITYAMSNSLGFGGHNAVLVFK

[10] = target: 3-oxoacyl-[acyl-carrier-protein] synthase 2 (Staphylococcus aureus, UniProt Q5TKS0, C165Q); experiment: Binding affinity to Staphylococcus aureus FabF C165Q mutant expressed in Escherichia coli BL21 (DE3) PlysS cells by intrinsic tryptophan fluorescence quenching-based fluorimetric method
Procedure, shortened: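 Kd by quenching of intrinsic tryptophan fluorescence (excitation 280 nm, emission 337 nm). Inhibitor stocks in DMSO or buffer were titrated into 1 μM His-tag-purified enzyme in 50 mM Tris-HCl, 150 mM NaCl, 1 mM DTT, pH 8.5. mtFabB was expressed in M. smegmatis MC²155; saFabF was expressed in E. coli BL21(DE3) pLysS.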

[11] = test system: Staphylococcus aureus; experiment: Antibacterial activity against methicillin-resistant Staphylococcus aureus BAA 1762 infected in Swiss Webster mouse assessed as increase in survival rate at 100 mg/kg, sc administered 1 and 25 hrs post infection measured twice a day for 5 days relative to vehicle-treated control; type: functional, organism-based
Procedure, shortened: (§1)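 Mice made neutropenic with cyclophosphamide 4 days and 1 day before infection. MRSA BAA 1762 was given IP as 0.5 mL of 5×10⁷ cells/mL in BHI. Analogues in water/ethanol, or vancomycin in water, were dosed SC at 100 mg/kg/inj at 1 and 25 h post infection. Survival was checked every 12 h for 5 days, n=6–7 per group. Average survival time was compared with vehicle by one-tailed t test.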

[12] = test system: Staphylococcus aureus; experiment: Antibacterial activity against methicillin-resistant Staphylococcus aureus BAA 1762 infected in sc dosed Swiss Webster mouse assessed as increase in survival rate administered 1 and 25 hrs post infection measured twice a day for 5 days; type: functional; details: BAA 1762, sc; procedure, shortened: as §1
[13] = test system: Staphylococcus aureus; experiment: Antibacterial activity against methicillin-resistant Staphylococcus aureus BAA 1762 infected in Swiss Webster mouse assessed as survival time at 100 mg/kg, sc administered 1 and 25 hrs post infection measured twice a day for 5 days; type: functional; procedure, shortened: as §1
[14] = test system: Mycobacterium tuberculosis; experiment: Binding affinity to Mycobacterium tuberculosis wild type FabB expressed in Mycobacterium smegmatis MC2 155 by WaterLOGSY-based competition assay

| Compound | MIC90 [3] | MIC90 [4] | Activity [5] | MIC90 [6] | MIC90 [7] | MIC90 [8] | other results |
| --- | --- | --- | --- | --- | --- | --- | --- |
| GENTAMICIN |  |  |  |  |  |  | MSD [1]: 6.2 days; MIC [2]: < 1 µg/mL |
| C=C/C(C)=C/[C@@]1(C)SC(=O)C(CCC)=C1O | > 250 µg/mL | 25.8 µg/mL (≈ 108 µM) | inactive | 25 µg/mL (≈ 105 µM) | > 200 µg/mL | > 200 µg/mL |  |
| C=C/C(C)=C/[C@@]1(C)SC(=O)C(C(=O)OC)=C1O | > 250 µg/mL | 58.2 µg/mL (≈ 229 µM) | inactive | 100 µg/mL (≈ 393 µM) | > 64 µg/mL | > 64 µg/mL |  |
| C=C/C(C)=C/[C@@]1(C)SC(=O)C(CCCN=[N+]=[N-])=C1O | > 250 µg/mL | 23.6 µg/mL (≈ 84.5 µM) |  | 100 µg/mL (≈ 358 µM) | > 64 µg/mL | > 100 µg/mL |  |
| C=C/C(C)=C/[C@@]1(C)SC(=O)C(CCCCn2cc(CNC(=O)[C@H](O)C(C)(C)CO)nn2)=C1O | > 250 µg/mL | 250 µg/mL (≈ 522 µM) |  | > 100 µg/mL | > 64 µg/mL | > 100 µg/mL |  |
| C=C/C(C)=C/[C@@]1(C)SC(=O)C(C(=O)CCCCCN=[N+]=[N-])=C1O |  |  |  |  | 16 µg/mL (≈ 47.7 µM) | 16 µg/mL (≈ 47.7 µM) |  |
| C=C/C(C)=C/[C@@]1(C)SC(=O)C(CCCCn2cc(CNC(=O)c3ccc(NS(=O)(=O)c4ccc(F)cc4)cc3)nn2)=C1O | > 250 µg/mL | 250 µg/mL (≈ 400 µM) |  | 100 µg/mL (≈ 160 µM) | > 64 µg/mL | > 100 µg/mL |  |
| C=C/C(C)=C/[C@@]1(C)SC(=O)C(CCCCN=[N+]=[N-])=C1O | > 250 µg/mL | 15.3 µg/mL (≈ 52.1 µM) |  | 100 µg/mL (≈ 341 µM) | > 64 µg/mL | > 100 µg/mL | Kd [9]: 107 µM |
| C=C/C(C)=C/[C@@]1(C)SC(=O)C(C(=O)c2ccccc2C(=O)O)=C1O | > 250 µg/mL | 15.9 µg/mL (≈ 46.2 µM) | inactive | 50 µg/mL (≈ 145 µM) | 32 µg/mL (≈ 92.9 µM) | 32 µg/mL (≈ 92.9 µM) |  |
| C=C/C(C)=C/[C@@]1(C)SC(=O)C(C(=O)CCCCCc2ccc(-c3ccccc3)cc2)=C1O | > 250 µg/mL | 0.21 µg/mL (≈ 0.47 µM) | inactive | 50 µg/mL (≈ 112 µM) | 0.5 µg/mL (≈ 1.12 µM) | 1 µg/mL (≈ 2.24 µM) | Kd [9]: 35.2 µM; Kd [10]: 33 µM; Activity [11]: Active |
| CN[C@H](CC(C)C)C(=O)N[C@H]1C(=O)N[C@@H](CC(N)=O)C(=O)N[C@H]2C(=O)N[C@H]3C(=O)N[C@H](C(=O)N[C@H](C(=O)O)c4cc(O)cc(O)c4-c4cc3ccc4O)[C@H](O)c3ccc(c(Cl)c3)Oc3cc2cc(c3O[C@@H]2O[C@H](CO)[C@@H](O)[C@H](O)[C@H]2O[C@H]2C[C@](C)(N)[C@H](O)[C@H](C)O2)Oc2ccc(cc2Cl)[C@H]1O [VANCOMYCIN] |  |  |  |  |  |  | ED50 [12]: < 30 mg/kg; MSD [13]: 5 days |
| C=C/C(C)=C/[C@@]1(C)SC(=O)C=C1O | 250 µg/mL (≈ 1270 µM) | 124 µg/mL (≈ 632 µM) | inactive | > 100 µg/mL | 150 µg/mL (≈ 764 µM) | 100 µg/mL (≈ 509 µM) | Activity [14]: inactive |
| C=C/C(C)=C/[C@@]1(C)SC(=O)C=C1OCC(=O)NCCN=[N+]=[N-] |  | 39 µg/mL (≈ 121 µM) |  | > 100 µg/mL | > 64 µg/mL | > 64 µg/mL | Activity [14]: inactive |
| C=C/C(C)=C/[C@@]1(C)SC(=O)C(CC)=C1O | 145 µg/mL (≈ 646 µM) | 6.9 µg/mL (≈ 30.8 µM) |  | 2.5 µg/mL (≈ 11.1 µM) | 150 µg/mL (≈ 669 µM) | 125 µg/mL (≈ 557 µM) | MIC [5]: 32 µg/mL (≈ 143 µM) |
